High-throughput results: PubChem BioAssay, several laboratories
TPT1 inhibitor: C. albicans TPT1 enzyme inhibition | hit rate 0.81% among 300,000 | inhibition, % at 5 µM | recombinant caTPT1, FP RNA substrate dephosphorylation;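 active = inhibition above the mean of all tested compounds plus 3 SD, set per screening campaign, cut at about 24% in these data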
SENP1 FRET inh: inhibitors of human SENP1 SUMO protease catalytic domain; hit rate 0.21% among 360,000; inhibition, % at 10 µM; recombinant SENP1 catalytic domain, CyPet-SUMO1-YPet FRET cleavage;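 active = inhibition at least 30% at 10 µM, raw YFP signal under a set limit, fluorescence ratio 0.5 to 1.5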
Target sequence (Q9P0U3 419-644 limits assumed): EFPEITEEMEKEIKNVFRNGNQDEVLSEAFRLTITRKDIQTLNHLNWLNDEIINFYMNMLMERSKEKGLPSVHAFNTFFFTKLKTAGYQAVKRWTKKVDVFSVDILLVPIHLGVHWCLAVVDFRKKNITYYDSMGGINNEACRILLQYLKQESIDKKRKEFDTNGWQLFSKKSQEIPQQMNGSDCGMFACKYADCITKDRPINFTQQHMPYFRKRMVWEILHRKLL
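System: Recombinant human SENP1 catalytic domain, His6-tagged | Incubation: Enzyme reaction for 50 min at room temperature, dark | Medium: Tris pH 8 with BME, BSA, NP40 and catalase | Also added: 25 nM SUMO1 FRET substrate | Compound: 10 µM single point, 0.5% DMSO | Measured by: FRET fluorescence in CFP and YFP emission channels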
SUMO HTRF inh: blocks human SUMOylation mediated by UBC9; P63279; HTRF SUMOylation assay, SAE1/SAE2 + UBC9, in vitro; inhibition, % at 35 µM; hit rate 0.36% among 290,000; in the data active = inhibition above about 50%, passing the limit was not always enough
CSN deneddyl inh: CSN deneddylation inhibition | Q92905 | Purified CSN, SCF-Nedd8-OG deneddylation, fluorescence polarization | inhibition, % at 12.5 µM | hit rate 0.38% among 360,000;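 active = pattern-corrected inhibition above about 35%, with an unprinted fluorescence ratio check between 0.5 and 1.5, limit read from the data, passing the limit was not always enough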
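Assay system: Purified human Csn5 enzyme expressed in HEK293T cells | Amount: Enzyme 0.24 nM | Measured by: Fluorescence polarization readout | Medium: Tris/NaCl/DTT buffer, pH 7.5 | Compound dosing: One concentration, 12.5 µM, 0.25% DMSO | Times: 90 min incubation of compound, enzyme and substrate at room temperature | Control set: no-enzyme wells high, enzyme-with-substrate wells low | Read-out: % inhibition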
HNF4A DNA FP: change in binding of human HNF4 alpha to DNA; P41235; HNF4a-FITC DNA binding, fluorescence polarization, 1 h; activity change, % at 10 µM; hit rate 0.3% among 360,000; AID 1224865; in the data active = activity change above about 30%, passing the limit was not always enough
Rpn11 inh: inhibitors of human proteasome Rpn11; O00487; human 26S proteasome, Ub4-pepOG fluorescence polarization; 20S core pre-blocked with epoxomicin; calls only at 20 µM; hit rate 0.59% among 360,000;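 active = inhibition at 20 µM, scaled to each plate's controls, above about 33%, limit read from the data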
Target sequence (O00487 whole entry, looked up): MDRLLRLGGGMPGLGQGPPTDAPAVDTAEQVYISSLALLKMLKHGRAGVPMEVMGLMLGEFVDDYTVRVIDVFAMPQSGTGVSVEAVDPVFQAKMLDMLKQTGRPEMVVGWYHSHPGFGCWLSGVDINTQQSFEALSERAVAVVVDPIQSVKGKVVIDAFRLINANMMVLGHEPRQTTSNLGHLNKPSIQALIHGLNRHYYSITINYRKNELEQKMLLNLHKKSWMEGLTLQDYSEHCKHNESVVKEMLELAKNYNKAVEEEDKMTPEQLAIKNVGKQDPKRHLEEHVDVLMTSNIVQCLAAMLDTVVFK
caTPT1 confirm: confirmation of Candida albicans TPT1 inhibitors | shares compounds with TPT1 inhibitor | recombinant caTPT1, fluorescence polarization, RNase T1 coupled | inhibition, % at 5 µM | hit rate 74% among 2,400 | AID 2149;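 active = inhibition above the primary screen limit, the mean inhibition of all tested compounds plus 3 SD, cut at about 25% in these data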
RNase T1 counter: counter-screen for TPT1 inhibitors: inhibitors of Aspergillus oryzae RNase T1. shares compounds with TPT1 inhibitor. RNase T1 cleavage, fluorescence polarization, 1536-well. inhibition, % at 5 µM. hit rate 83% among 2,400. AID 2153;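 active = inhibition above the solvent-only control well mean plus 3 SD, limit set per screening run, cut at about 23% in these data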;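 also: inhibitors block cleavage so intact labeled substrate keeps polarization high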
Target sequence (P00651 whole entry, looked up): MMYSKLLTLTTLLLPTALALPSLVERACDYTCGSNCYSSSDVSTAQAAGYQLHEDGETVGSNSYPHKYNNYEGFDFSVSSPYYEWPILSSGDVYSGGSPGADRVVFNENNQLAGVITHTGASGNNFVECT
A number is an active result; n = inactive; u = inconclusive; x = no result shown; + = active, no number. This is a sample that favours compounds with a hit; in the whole collection about 1.8% have one here.

SMILES	TPT1 inhibitor	SENP1 FRET inh	SUMO HTRF inh	CSN deneddyl inh	HNF4A DNA FP	Rpn11 inh	caTPT1 confirm	RNase T1 counter
O=c1c(Cl)c(Cl)cnn1-c1ccccc1	x	n	n	n	n	n	x	x
CCC(=O)N1CCN(c2ccc(NC(=S)NC(=O)c3cccc([N+](=O)[O-])c3)cc2)CC1	n	n	n	n	n	n	x	x
c1coc(CNc2c3c(nc4ccccc24)CCC3)c1	25.5	n	n	n	n	n	24.4	34.7
CC(C(=O)O)N1C(=O)/C(=C/C=C/c2ccco2)SC1=S (stereo not given)	60.7	n	84.0	n	n	x	34.1	44.8
CCOc1ccc(NC(=O)c2ccc(NC(=O)CSc3nc4ccccc4c(=O)[nH]3)cc2)cc1	52.8	n	n	n	n	n	n	n
CC1(C)CC(=O)C(C=Nc2cc(C(=O)c3ccccc3)ccc2N)=C(O)C1	27.5	n	n	n	n	x	n	n
COc1ccc(C2=C/C(=C/c3cccnc3)C(=O)O2)cc1OC	80	n	n	n	n	x	80	85
CC(=O)Nc1ccc(S(=O)(=O)Nc2nc3ccccc3nc2Nc2ccc(N)cc2)cc1	77	n	n	n	n	x	62	69
CCc1cccc(Oc2nn[nH]n2)c1	n	n	n	n	n	n	x	x
CCOC(=O)COc1ccc(S(=O)(=O)N2CCN(c3ccccc3F)CC2)cc1	109	n	n	n	n	n	n	n
Nc1c(C(=O)NC2CC2)sc2nc3c(c(-c4ccco4)c12)CC/C3=C/c1ccco1	36.2	n	u	n	n	n	n	n
CCCn1c2c(c(O)c(C(=O)NC)c1=O)CCCC2	37.8	n	n	n	n	n	n	n
Cn1cc(C2=C(c3ccc(Cl)cc3Cl)C(=O)NC2=O)c2ccccc21	81.2	n	n	n	n	x	92.3	94.7
O=C(CCc1ccccc1)NNC(=O)c1cc(Cl)ccc1O	n	n	n	n	n	n	x	x
COCCn1c(C)cc(C(=O)COC(=O)c2ccc(NC(=O)CC#N)cc2)c1C	51.6	n	n	n	n	n	30.1	41.5
CCOc1cc(/C=C2/C(=O)ON=C2C)ccc1O	n	n	n	n	n	n	x	x
CN(C)c1ccc(/C=C/C(=O)c2c(O)c3ccccc3oc2=O)cc1	55.2	n	n	n	n	x	70.4	79.5
Cc1cc2nc(/C(C#N)=C\c3ccc(-c4ccccc4C(=O)O)o3)[nH]c2cc1C	138.5	n	n	n	n	x	144.7	136.0
CCOc1ccc(/C=C/C(=O)c2c(O)c3ccccc3oc2=O)cc1	n	n	n	n	n	n	x	x
COc1cccc(NC(=O)CSc2nncn2-c2ccccn2)c1	n	n	n	n	n	n	x	x
O=C(NCCN1CCCC1)c1ccc(Cn2c(=S)[nH]c3cc4c(cc3c2=O)OCO4)cc1	n	n	n	n	n	n	x	x
COc1ccc(C2(CNC(=O)c3cc([N+](=O)[O-])cc([N+](=O)[O-])c3)CCCC2)cc1OC	n	n	n	n	n	n	x	x
CCCCC(=O)Nc1sc2c(c1-c1nc3ccccc3s1)CCN(C(C)=O)C2	x	x	n	x	x	x	x	x
COc1cccc(N2CCN(C3CCCC(C)C3)CC2)c1 (stereo not given)	n	n	n	n	n	n	x	x
N#C/C(=C\c1ccc(-c2ccc(C(=O)O)cc2)o1)C(=O)Nc1ccc(F)cc1	33	n	n	n	n	n	48	61
SMILES	TPT1 inhibitor	SENP1 FRET inh	SUMO HTRF inh	CSN deneddyl inh	HNF4A DNA FP	Rpn11 inh	caTPT1 confirm	RNase T1 counter
CCCCCCNC(=O)C(C#N)c1nc2ccccc2nc1N1CCCC1 (stereo not given)	63.0	n	n	40.3	n	n	28.3	32.9
CCN1/C(=C/c2ccc3cc(C)ccc3[n+]2CC)Sc2ccc3sccc3c21	33	58	x	162	n	+	63	66
CCCCCCCC(=O)NNC(=O)Cc1ccccc1	n	n	n	n	n	n	x	x
CCN(CC)S(=O)(=O)c1cc(NC(=O)Cn2cnc3ccccc3c2=O)ccc1C	n	n	n	n	n	n	x	x
CC1=NOC(=O)/C1=C/c1ccc(N(C)C)cc1	78.3	x	n	x	x	x	96.7	113.8
COc1ccc(C2CC(c3ccccc3Cl)=NN2c2ccc(S(N)(=O)=O)cc2)cc1 (stereo not given)	x	n	x	n	n	n	x	x
CCOc1ccc2nc(NC3=NC(C)(C)C=C(C)N3)nc(C)c2c1	n	n	n	n	n	n	x	x
CCN(CC)c1ccc(/C=C(\C#N)C(=O)NCc2ccccc2)cc1	89.3	n	n	n	40.6	n	106.7	113.7
COCCN(CCOC)Cc1c(O)ccc2c1O/C(=C\c1ccc(C)o1)C2=O	27.0	n	n	n	n	n	34.1	45.6
CN1CCC/C1=C/C=C1\SC(=S)NC1=O	146	n	n	n	n	x	154	140
CCOc1ccc(N(CC(=O)Nc2cccc(C)c2C)S(=O)(=O)c2c(C)[nH]c(=O)[nH]c2=O)cc1	n	n	n	n	n	n	x	x
COc1ccc2c(c1)c(/C=C/c1cc[n+](C)cc1)cn2C	72.2	n	n	73.9	n	x	87.7	90.7
COCCNC(=O)/C(C#N)=C/c1ccc(N2CCOCC2)o1	156.9	n	n	n	n	x	169.2	164.4
Cc1ccc(/C=C2/NC(=O)N(Cc3ccccc3)C2=O)s1	88	n	n	n	55	x	91	95
Cn1cc(/C=N\NC(=O)C2COc3ccccc3O2)c2ccccc21 (stereo not given)	n	x	n	x	x	x	x	x
Cc1cc(C)n2ncc(C(=O)Nc3cccc(O)c3)c2n1	n	n	n	n	n	n	x	x
CCN(CC)c1ccc(/C=N/NC(=O)c2cccc(S(=O)(=O)Nc3ccccc3OC)c2)c(O)c1	55	n	n	n	n	x	78	87
O=C1CCCC(O)=C1N=Nc1cccc(S(=O)(=O)N2CCOCC2)c1	n	n	n	n	n	n	x	x
O=C(O)c1ccc(OC(F)(F)C(F)C(F)(F)F)cc1 (stereo not given)	n	n	n	n	n	n	x	x
COc1ccc(C(=O)c2c(N)sc3c2CCN(C)C3)cc1	41.8	n	n	n	n	n	40.4	48.4
O=C(N/N=C\c1c(O)ccc2ccccc12)c1ccc(Cn2cccn2)o1	39.8	n	n	n	n	x	45.0	49.2
Cc1ccc(C(=O)N2CCc3ccccc32)cc1NC(=O)c1ccco1	n	n	n	n	n	n	x	x
